ChEMBL document CHEMBL1287648, “Development of 3-aryl-1-isoquinolinamines as potent antitumor agents based on CoMFA” (Eur J Med Chem, 2010)

Key:
MDA-MB-231 = assay: Cytotoxicity against human MDA-MB-231 cells by sulforhodamine B method; format: functional, cell-based
SK-MEL-28 = assay: Cytotoxicity against human SK-MEL-28 cells by sulforhodamine B method; format: functional, cell-based
CAKI-1 = assay: Cytotoxicity against human Caki1 cells by sulforhodamine B method; format: functional, cell-based
HCT-116 = assay: Cytotoxicity against human HCT116 cells by sulforhodamine B method; format: functional, cell-based
OVCAR-3 = assay: Cytotoxicity against human OVCAR-3 cells by sulforhodamine B method; format: functional, cell-based
SNB-19 = assay: Cytotoxicity against human SNB19 cells by sulforhodamine B method; format: functional, cell-based
PC-3 = assay: Cytotoxicity against human PC3 cells by sulforhodamine B method; format: functional, cell-based
PANC-1 = assay: Cytotoxicity against human PANC1 cells by sulforhodamine B method; format: functional, cell-based
A549 = assay: Cytotoxicity against human A549 cells by sulforhodamine B method; format: functional, cell-based
HeLa [1] = assay: Cell cycle arrest in human HeLa cells assessed as accumulation at S phase at 100 nM after 24 hrs using propidium iodide staining by flow cytometry relative to control; format: functional
Procedure, shortened: (§1)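 HeLa cells exposed 24 h to compound (50–500 nM range) or left untreated, then washed and harvested. DNA was stained with propidium iodide and cell-cycle phase distribution measured by flow cytometry.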

HeLa [2] = assay: Cell cycle arrest in human HeLa cells assessed as accumulation at S phase at 300 nM after 24 hrs using propidium iodide staining by flow cytometry relative to control; format: functional; procedure, shortened: as §1
HeLa [3] = assay: Induction of apoptosis in human HeLa cells at 100 nM after 24 hrs using propidium iodide/annexin V staining by flow cytometry relative to control; format: functional
Procedure, shortened: (§2)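 Annexin V/PI apoptosis assay: HeLa cells given compound (50–500 nM, 24 h) or no treatment, then co-stained with FITC-annexin V and propidium iodide. Phosphatidylserine externalization was scored by flow cytometry, with early apoptotic (annexin V-positive) and late apoptotic quadrants read separately.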

HeLa [4] = assay: Induction of apoptosis in human HeLa cells at 200 nM after 24 hrs using propidium iodide/annexin V staining by flow cytometry relative to control; format: functional; procedure, shortened: as §2
HeLa [5] = assay: Cell cycle arrest in human HeLa cells assessed as accumulation at S phase at 500 nM after 24 hrs using propidium iodide staining by flow cytometry relative to control; format: functional; procedure, shortened: as §1
HeLa [6] = assay: Cell cycle arrest in human HeLa cells assessed as accumulation at G2/M phase at 200 nM after 24 hrs using propidium iodide staining by flow cytometry relative to control; format: functional; procedure, shortened: as §1
HeLa [7] = assay: Cell cycle arrest in human HeLa cells assessed as accumulation at S phase at 200 nM after 24 hrs using propidium iodide staining by flow cytometry relative to control; format: functional; procedure, shortened: as §1
HeLa [8] = assay: Cell cycle arrest in human HeLa cells assessed as accumulation at G1 phase at 50 nM after 24 hrs using propidium iodide staining by flow cytometry relative to control; format: functional; procedure, shortened: as §1
HeLa [9] = assay: Cell cycle arrest in human HeLa cells assessed as accumulation at G2/M phase at 300 nM after 24 hrs using propidium iodide staining by flow cytometry relative to control; format: functional; procedure, shortened: as §1
HeLa [10] = assay: Cell cycle arrest in human HeLa cells assessed as accumulation at S phase at 50 nM after 24 hrs using propidium iodide staining by flow cytometry relative to control; format: functional; procedure, shortened: as §1
HeLa [11] = assay: Cell cycle arrest in human HeLa cells assessed as accumulation at G1 phase at 100 nM after 24 hrs using propidium iodide staining by flow cytometry relative to control; format: functional; procedure, shortened: as §1
HeLa [12] = assay: Induction of apoptosis in human HeLa cells at 300 nM after 24 hrs using propidium iodide/annexin V staining by flow cytometry relative to control; format: functional; procedure, shortened: as §2
HeLa [13] = assay: Cell cycle arrest in human HeLa cells assessed as accumulation at G1 phase at 500 nM after 24 hrs using propidium iodide staining by flow cytometry relative to control; format: functional; procedure, shortened: as §1
HeLa [14] = assay: Induction of apoptosis in human HeLa cells at 50 nM after 24 hrs using propidium iodide/annexin V staining by flow cytometry relative to control; format: functional; procedure, shortened: as §2
HeLa [15] = assay: Cell cycle arrest in human HeLa cells assessed as accumulation at G2/M phase at 100 nM after 24 hrs using propidium iodide staining by flow cytometry relative to control; format: functional; procedure, shortened: as §1
HeLa [16] = assay: Cell cycle arrest in human HeLa cells assessed as accumulation at G2/M phase at 50 nM after 24 hrs using propidium iodide staining by flow cytometry relative to control; format: functional; procedure, shortened: as §1
HeLa [17] = assay: Cell cycle arrest in human HeLa cells assessed as accumulation at G2/M phase at 500 nM after 24 hrs using propidium iodide staining by flow cytometry relative to control; format: functional; procedure, shortened: as §1
HeLa [18] = assay: Cell cycle arrest in human HeLa cells assessed as accumulation at G1 phase at 300 nM after 24 hrs using propidium iodide staining by flow cytometry relative to control; format: functional; procedure, shortened: as §1
HeLa [19] = assay: Induction of apoptosis in human HeLa cells at 500 nM after 24 hrs using propidium iodide/annexin V staining by flow cytometry relative to control; format: functional; procedure, shortened: as §2
HeLa [20] = assay: Cell cycle arrest in human HeLa cells assessed as accumulation at G1 phase at 200 nM after 24 hrs using propidium iodide staining by flow cytometry relative to control; format: functional; procedure, shortened: as §1

| Structure (SMILES) | IC50 (MDA-MB-231) [µM] | IC50 (SK-MEL-28) [µM] | IC50 (CAKI-1) [µM] | IC50 (HCT-116) [µM] | IC50 (OVCAR-3) [µM] | IC50 (SNB-19) [µM] | IC50 (PC-3) [µM] | IC50 (PANC-1) [µM] | IC50 (A549) [µM] | also measured |
| --- | --- | --- | --- | --- | --- | --- | --- | --- | --- | --- |
| COc1cccc(-c2cc3cc(C)ccc3c(N)n2)c1 | 0.57 | 0.72 | 0.69 | 0.59 | 0.47 | 0.75 | 1.19 | 1.28 | 0.107 | – |
| Cc1ccc2c(N)nc(-c3c(C)cccc3C)cc2c1 | 0.14 | 0.23 | 0.12 | 0.17 | 0.16 | 0.24 | 0.24 | 0.21 | 0.38 | – |
| Cc1cccc(-c2cc3cc(C)ccc3c(N)n2)c1 | 0.15 | 0.25 | 0.16 | 0.18 | 0.15 | 0.21 | 0.22 | 0.2 | 0.182 | – |
| COc1cccc(-c2cc3ccc(C)cc3c(N)n2)c1 | 0.17 | 0.41 | 0.14 | 0.21 | 0.24 | 0.48 | 0.42 | 0.47 | 0.447 | – |
| Cc1ccc2cc(-c3ccccc3C)nc(N)c2c1 | 0.075 | 0.18 | 0.14 | 0.12 | 0.1 | 0.16 | 0.26 | 0.2 | 0.0537 | – |
| CN(C)c1cccc2c(N)nc(-c3ccccc3)cc12 | > 10 | > 10 | > 10 | > 10 | > 10 | > 10 | > 10 | > 10 | > 10 | – |
| COc1ccc(-c2cc3cc(C)ccc3c(N)n2)cc1OC | 0.66 | 1.41 | 0.51 | 0.85 | 0.57 | 2.15 | 2.69 | 1.75 | 0.562 | – |
| Cc1ccc2c(N)nc(-c3ccc4c(c3)OCO4)cc2c1 | 0.13 | 0.22 | 0.11 | 0.16 | 0.16 | 0.23 | 0.19 | 0.22 | 0.141 | – |
| COc1ccc(-c2cc3cc(C)ccc3c(N)n2)c(C)c1 | 0.15 | 0.29 | 0.12 | 0.17 | 0.17 | 0.28 | 0.25 | 0.24 | 0.17 | – |
| COc1cc2cc(-c3ccccc3)nc(N)c2cc1OC | 0.44 | 0.75 | 0.59 | 0.52 | 0.27 | 0.71 | 0.58 | 0.67 | 0.129 | – |
| COc1cccc(-c2cc3cc(OC)c(OC)cc3c(N)n2)c1 | 0.14 | 0.23 | 0.17 | 0.16 | 0.074 | 0.22 | 0.18 | 0.19 | 0.759 | Activity (HeLa [1]): 16.12%; Activity (HeLa [2]): 6.6%; Activity (HeLa [3]): 6.14%; Activity (HeLa [4]): 8.8%; Activity (HeLa [5]): 4.77%; Activity (HeLa [6]): 73.06%; Activity (HeLa [7]): 11.36%; Activity (HeLa [8]): 48.83%; Activity (HeLa [9]): 83.14%; Activity (HeLa [10]): 15.37%; Activity (HeLa [11]): 35.29%; Activity (HeLa [12]): 9.78%; Activity (HeLa [13]): 8.25%; Activity (HeLa [14]): 5.92%; Activity (HeLa [15]): 48.59%; Activity (HeLa [16]): 35.8%; Activity (HeLa [17]): 86.98%; Activity (HeLa [18]): 10.26%; Activity (HeLa [19]): 12.52%; Activity (HeLa [20]): 15.58% |
| COc1cc(OC)cc(-c2cc3cc(OC)c(OC)cc3c(N)n2)c1 | 0.4 | 0.69 | 0.54 | 0.77 | 0.19 | 0.4 | 0.72 | 0.7 | 0.282 | – |
| COc1cc2cc(-c3ccccc3C)nc(N)c2cc1OC | 0.54 | 0.91 | 0.67 | 0.78 | 0.38 | 0.56 | 1.25 | 0.83 | 0.437 | – |
| Cc1ccccc1-c1cc2c(N(C)C)cccc2c(N)n1 | > 10 | > 10 | > 10 | > 10 | > 10 | > 10 | > 10 | > 10 | > 10 | – |
| COc1ccc(-c2cc3c(N(C)C)cccc3c(N)n2)cc1OC | > 10 | > 10 | > 10 | > 10 | > 10 | > 10 | > 10 | > 10 | > 10 | – |
| Cc1ccc2c(N)nc(-c3ccccc3C)cc2c1 | – | – | – | – | – | – | – | – | 0.162 | – |
